The data set is described as follows: Toxicity liver stage against HepG2, at 10uM. Format: cell-based. Set-up: test concentration 10 uM, cell line HepG2-A16-CD81EGFP. Particulars: human, HepG2-A16-CD81EGFP cells; read-out: INHIBITION
The method in brief: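 Uninfected HepG2-A16-CD81EGFP cells, 3 × 10^3 per well, 1536-well, plated on prespotted compound at 10 μM final, parasite-free screening media added to match infected plates; puromycin 10 μM positive, DMSO 0.5% negative; run in parallel with 48 h PbLuc assay at 37 °C, 5% CO2; viability by CellTiter-Glo luminescence, normalized to controls.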
As for `CC(=O)N1CCOC[C@H](Oc2ccc(C(F)(F)F)cc2)C1`, the cytotoxicity at 10 µM was determined as 2.65%.
As to `Cc1cc2nc(CO[C@H]3CN(C4CCC4)C[C@H]3F)[nH]c2cc1C`, the cytotoxicity at 10 µM is 1.56%.
As to `COCCCNc1c(-c2ccc(C)cc2)c(=O)c1=O`, the cytotoxicity at 10 µM stood at 12.5%.
With `CC(=O)c1cn(CC(=O)N[C@H](C(=O)O)C(C)C)c2ccccc12`, the cytotoxicity at 10 µM is -7.06%.
For `COCCc1nnc(NC(=O)Cc2ccccc2Cl)o1` the value was -6.95%; for `COCC(=O)N1CCC2(CC1)CCn1c(-c3cccc(OC)c3)cnc12`, -5.21%.
In the case of `Cn1cc(CN2CCC3(CC2)CC(=O)Nc2ccccc23)cn1`, the cytotoxicity at 10 µM was determined as 8.49%.
For `CN(C)CCO[C@@H]1CC[C@H]2[C@H]1OCCN2C(=O)c1ccccc1F` the value was 2.25%; for `Cc1cc2nc(SCC(=O)N3CCCCC3)n(C)c(=O)c2[nH]1`, 5.56%; for `C[C@H](NC(=O)Cc1csc(-c2cccc(Cl)c2)n1)C(=O)O`, 1.25%.
Regarding `O=C(NC1CC1)c1ccc2ccc(N3CCN(CC4CC4)CC3)n2c1`, the cytotoxicity at 10 µM is 1.26%.
In the case of `Cc1nc(N2CCCC2)nc2c1CN(C(=O)N1CCOCC1)CC2`, the cytotoxicity at 10 µM came out at 6.17%.
In the case of `O=C(CSc1ccccn1)NCc1ccc2c(c1)CCC(=O)N2`, the cytotoxicity at 10 µM was determined as 20%.
For the molecule `Cc1cccc2c1cnn2CCCNC(=O)c1ccnn1C`, the cytotoxicity at 10 µM is 13.4%.
For `Cc1nn(C)c(C)c1-c1ccc(=O)n(C(C)C(=O)NC2CCCC2)n1` (configuration not stated) the value was 5.97%.
Take `Cc1ccc(CC2COCCN(Cc3ccccc3)C2)nc1` (configuration not stated): the cytotoxicity at 10 µM is 8.3%.
For `COc1ccc(C2CNCCN2C(=O)c2cccc3cccnc23)cc1` (configuration not stated) the value was -4.48%; for `CNc1ncc(C(=O)N2CCOC(C(=O)N3CCCCCC3)C2)cn1` (configuration not stated), -8.29%.
As for `CN(C(=O)c1ccn(C)n1)[C@@H]1CCC[C@@H](Oc2ccccc2)[C@@H]1O`, the cytotoxicity at 10 µM was -10.3%.
For `O=C(c1ccno1)N1CCCC(c2ncncc2-c2ccncc2)C1` (configuration not stated) the value was -19.9%; for `O=C(c1ccncc1)N1CCCC(c2cc(C(F)F)n3ncnc3n2)C1` (configuration not stated), -4.45%; for `Cn1ccnc1CN1CCOC(C)(C(=O)N2CCOCC2)C1` (configuration not stated), 1.27%.
For the molecule `Oc1nc(N2CCOCC2)nc2c1CCN(Cc1ccccc1)CC2`, the cytotoxicity at 10 µM is -4.03%.
Regarding `CCc1nc2ccccc2c(=O)n1CC1(O)CCN(C(=O)C(C)C)CC1`, the cytotoxicity at 10 µM was -24.3%.
Turning to `CC(C)N1CCC(Cc2cncc(-c3cc(F)ccc3C(=O)O)n2)C1` (configuration not stated), the cytotoxicity at 10 µM was -6.88%.
For `COc1cc(CN2C[C@H](OC)[C@]3(CCCO3)C2)ccc1F` the value was -7.61%; for `COCCN(Cc1ccccn1)C(=O)CC1OCCc2sccc21` (configuration not stated), -54.8%; for `Cc1cnn(CC(C)NCC(=O)NC2CCOCC2)c1` (configuration not stated), 15.6%.
For `N#Cc1c(CN2CCCC2Cn2cccn2)cn2ccccc12` (configuration not stated) the value was -4.67%; for `CC(C)OCCC(=O)NS(=O)(=O)N1CCOc2ccccc21`, -0.955%.
The figure for `CN(Cc1cc(Cl)cc2cccnc12)CC1CCN(CCO)CC1` is -5.2%; for `CNC(=O)NCC(=O)N(C)C(c1ccc(Cl)cc1)c1cccnc1` (configuration not stated) it is 9.61%.
Turning to `O=C(NCC[S+]([O-])Cc1ccccc1)c1ccc2[nH]c(=O)[nH]c2c1` (configuration not stated), the cytotoxicity at 10 µM was 6.11%.
For the molecule `COCCCC(=O)Nc1cccnc1N1CCCCC1`, the cytotoxicity at 10 µM is -6.34%.
For `CS(=O)(=O)c1ccccc1NC(=O)N[C@@H]1c2ccccc2C[C@@H]1O` the value was -42.2%.
Take `Cc1nc(C)c(C(=O)N2CCCc3c(F)cccc32)o1`: the cytotoxicity at 10 µM is -6.75%.
As to `O=C(NCc1nc(C2CC2)no1)N1CCOC(c2ccccc2F)C1` (configuration not stated), the cytotoxicity at 10 µM was -53.7%.
For `CCN(CC)Cc1ccccc1NCc1c(C)noc1C` the value was -2.04%.
In the case of `Cc1occc1C(=O)N1CCOC2(CCCC2)C1`, the cytotoxicity at 10 µM is -10.9%.
For `CN(Cc1cnn(C)c1)S(=O)(=O)N1CCc2ccccc2C1` the value was -6.47%; for `Cc1n[nH]c(C2CN(C(=O)c3csnn3)CCO2)n1` (configuration not stated), 2.74%; for `CN(Cc1nnc(C2CC2)n1C)C1CCN(CCc2ccccc2)C1` (configuration not stated), 2.03%.
The figure for `CCC(C#N)NC(=O)COC1CCCCC1` (configuration not stated) is 5.48%.
For the molecule `CCOc1ccccc1C(CC(=O)N(C)c1ccccc1)NC(C)=O` (configuration not stated), the cytotoxicity at 10 µM is -8.28%.
For `CC(NCC1CCN(CCO)CC1)c1ccc(F)c(Cl)c1` (configuration not stated) the value was -9.04%.
`CNC(=O)C(C)(C)CNC(=O)Nc1ccc(C)cn1`: the cytotoxicity at 10 µM amounted to 0.973%.
For `Cn1cc(CNC2CCS(=O)(=O)C2)c(-c2cc3ccccc3o2)n1` (configuration not stated) the value was -39.1%; for `COCCn1ccc(NC(=O)CNC(=O)CC(C)(C)C)n1`, 17.3%.
As to `CC(C)N(C)C(=O)c1ccc(Cl)c(NC(=O)CCN2C(=O)CCC2=O)c1`, the cytotoxicity at 10 µM was -2.63%.
The figure for `Cc1ccccc1S(=O)(=O)NC(=O)C1(c2ccccc2)CCC1` is -6.9%; for `Cc1cc(C(=O)N2CCN(Cn3cc(Cl)cn3)CC2)c(C)o1` it is 10.9%.
For `O=S(=O)(NC1CCCCC12OCCO2)c1ccc2c(c1)OCCO2` (configuration not stated), the cytotoxicity at 10 µM was -0.839%.
For `CC(CCN1CCOCC1)NC(=O)c1cccc(C(F)(F)F)c1F` (configuration not stated), the cytotoxicity at 10 µM is -44.8%.
As to `CCS(=O)(=O)NC(C(=O)NC)c1ccc(F)c(F)c1` (configuration not stated), the cytotoxicity at 10 µM is -9.06%.
For `N#Cc1cc(NC(=O)c2ccsc2)ccc1N1CCC(O)CC1` the value was 4.77%.
For `c1cnnc(N2CCCC2CNCc2nc3ccccc3o2)c1` (configuration not stated) the value was -10.9%.
Take `Cc1cnc(C(=O)N2CCCN(Cc3csc(C)n3)CC2)cn1`: the cytotoxicity at 10 µM was -16%.
For `CC(C)Nc1nc2c(s1)C(=O)CN(C)C2` the value was -9.77%; for `CC(C)CC(=O)N1CC(=O)c2sc(NCCc3ccccc3)nc2C1`, -0.501%; for `CCCc1ccc(CN2CCC3(CCC(=O)N(CCCOC)C3)CC2)o1`, -1.53%.
The figure for `O=C(c1cccc(C2CCNC2)c1)N1CCC(N2CCC(O)CC2)CC1` (configuration not stated) is 2.18%; for `O=C(c1ccc(-n2cnnc2)cc1Cl)N1CCCC2(CCNC2)C1` (configuration not stated) it is -5.32%.
On to `O=C(c1ccccn1)C1CCCN(c2nccc(CCC(F)(F)F)n2)C1` (configuration not stated), for which the cytotoxicity at 10 µM was -4.27%.
Turning to `O=C(NCCc1cccnc1)C1CCCN(Cc2ccco2)C1` (configuration not stated), the cytotoxicity at 10 µM is -3.98%.
As for `CCc1cc(CN(C)C(=O)c2cnc3c(c2)nc(N)n3CC)on1`, the cytotoxicity at 10 µM worked out at 1.3%.
For `CNc1ncc(CN(C)C(=O)c2ccccc2C2CCNC2)cn1` (configuration not stated) the value was 0.272%; for `CC(C)Oc1cccc(Cc2nc3c([nH]2)CCCNC3=O)c1`, -12.9%; for `CCCc1cc(CNC2CCN(c3nc(C)cc(C)n3)CC2)on1`, 7.51%.
As to `c1ccc(OCCSC2=NCCN2)cc1`, the cytotoxicity at 10 µM came to 1.52%.
For `Cc1nn(CCC(=O)NC(C(=O)O)c2c(C)n[nH]c2C)c(C)c1C` (configuration not stated) the value was -2.72%; for `Cc1cc(N2CCN(C(=O)CCc3scnc3C)CC2)cc(C)n1`, -48.4%; for `CC(C)[C@H]1COC(=O)N1Cc1nccn1C1CC1`, -15.4%.
For the molecule `CC(=O)N[C@@H]1CN(c2nc(C(N)=O)cs2)C[C@H]1c1ccc(C)o1`, the cytotoxicity at 10 µM is -41.2%.
The figure for `Cn1ccnc1CN(CCO)C(=O)C1CCN(C(=O)C2CC2)CC1` is 2.55%.
In the case of `CC(=O)N1CCc2[nH]cnc2C12CCN(C(=O)CCn1cccn1)CC2`, the cytotoxicity at 10 µM came to 5.71%.
For `Cc1cc(C)c2c(NC(C)c3nncn3C3CCCC3)ncnc2n1` (configuration not stated) the value was 5.01%; for `COCC1CCN(C(C(=O)O)c2c(F)cccc2OC(C)C)CC1` (configuration not stated), 0.515%.
For `OCC1(Cc2ccc(F)cc2F)CCCN(Cc2ccncc2)C1` (configuration not stated) the value was -3.44%; for `CCCSc1ncc(-c2nccn2CCO)cn1`, -12.9%.
For `COc1cc(N2CCN(Cc3ccc(C)o3)C(CCO)C2)nc(N)n1` (configuration not stated) the value was 2.8%; for `CCc1cc(NCCNc2cccnc2)n2nccc2n1`, -11.9%; for `CN(CCc1ccccc1)Cc1cc(C(=O)N2CCCC2(C)C)no1`, -9.18%.
`Cc1ccsc1CN(CCN(C)C)Cc1ccccn1`: the cytotoxicity at 10 µM was -16.1%.
The figure for `CCc1c(C)sc(NC(=O)CN2CCN(CC)CC2)c1C(=O)OC` is -11.1%; for `O=C1CCC(=O)N1c1nn(Cc2ccccc2)cc1Cl` it is -14.4%; for `Cc1nc(CN2CCCC2Cn2cncn2)no1` (configuration not stated) it is -7.01%.
For `Cc1nn(C)c(C)c1C1CCCN1C(=O)c1cnc2n[nH]c(C)c2c1` (configuration not stated) the value was -8.38%; for `CCc1nc(C2CCCN2C(=O)CCNS(C)(=O)=O)no1` (configuration not stated), -1.77%; for `CC(NC(=O)CCc1cccs1)c1nnc2n1CCC2` (configuration not stated), -4.22%.
The figure for `Cc1ccc(N2CCCN(C(=O)CC3CCCO3)CC2)nn1` (configuration not stated) is -3.68%; for `CC(C)Nc1nc(N2CCCC2)nc2c1CCN(S(C)(=O)=O)CC2` it is 6.43%; for `CN(C)C[C@H]1C[C@@H]2CN(C(=O)c3ccno3)C[C@@H]2O1` it is -6.32%.
`COc1cccc(CNC(C)c2ccc(-n3ccnc3)cc2)c1OC` (configuration not stated): the cytotoxicity at 10 µM was -35.1%.
For `C[C@@H]1C[C@H]2CN(Cc3nccs3)C[C@H]2O1` the value was -1.22%; for `CN1CCO[C@@H]2CN(C(=O)COc3cccc(Cl)c3)C[C@@H]2C1`, -9.58%.
For `Cc1ccc(CN2CCc3ncc(CNS(C)(=O)=O)n3CC2)o1` the value was -9.9%; for `COc1ccc(-c2cc(CN)nc3ccnn23)cc1`, -5.75%.

The record behind these values is ChEMBL document CHEMBL4513216, “Probing the Open Global Health Chemical Diversity Library for Multistage-Active Starting Points for Next-Generation Antimalarials” (ACS Infect Dis, 2020).
